SUMO1-SIM PPI – alters human SUMO1 binding to SIM partners; P63165; SUMO1 binding to a labelled peptide, TR-FRET, 1 h; inhibition, % at 20 µM; 0.33% of 360,000 active; AID 602429; in the data active = inhibition above about 37%
Scp-1 inhibitor – inhibitors of human Scp-1 phosphatase; AID 493091; 0.88% of 340,000 active; inhibition, % at 20 µM; Recombinant Scp1, phosphopeptide, malachite green phosphate absorbance; Q9GZU7;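 active = inhibition above about 50% at 20 µM, limit read from the data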
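Test system: SCP-1 phosphatase catalytic domain, residues 76-261; measured by: colorimetric phosphate reagent with accelerator and stabiliser, absorbance at 630 nm; timing: enzyme reaction 45 min at room temperature, colour 5 min, stabilisation 30 min; also added: Phosphorylated 17-residue peptide substrate; compound dosing: one concentration, 20 µM, with 1.0% DMSO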
STEP block – inhibitors of human striatal-enriched phosphatase STEP | P54829 | recombinant STEP, OMFP fluorogenic substrate, fluorescence | inhibition, % at 20 µM | 0.25% of 360,000 active | AID 588621;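 active = inhibition at 20 µM, scaled per plate between control wells, above about 37%, limit read from the data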
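Assay system: isolated STEP enzyme. Buffer or medium: pH 6.0 Bis-Tris with DTT and Tween 20. Also added: fluorogenic phosphatase substrate OMFP at 25 µM final. Dosing: 20 µM, 1% DMSO. Timing: 20 min reaction, room temperature, in the dark. Measured by: fluorescence intensity, excitation 480 nm, emission 540 nm. Evaluation: normalized % inhibition.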
LMPTP block – blocks human LMPTP phosphatase | P24666 | recombinant LMPTP-A, OMFP fluorogenic substrate, fluorescence intensity | inhibition, % at 20 µM | 0.22% of 360,000 active | AID 651560;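 active = compounds that cut the enzyme signal by at least half of the control window in the single-dose screen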
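Assay system: LMPTP-A phosphatase enzyme | Input: 0.625 nM enzyme | Also added: Fluorogenic phosphatase substrate OMFP at 400 µM final | Compound dosing: One test concentration per compound, 20 µM, with 3% DMSO overall | Schedule: 50 min enzyme reaction at room temperature, protected from light | Signal: Fluorescence intensity | Benchmarks: no-enzyme and uninhibited controls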
DNMT1 inh – inhibitors of human DNMT1; 0.83% of 360,000 active; inhibition (reported as % activation of signal), % at 10 µM; DNMT1 molecular beacon, Hinp1I cleavage, fluorescence; in the data active = inhibition above about 50%
Target sequence (P26358 504-1616 limits assumed): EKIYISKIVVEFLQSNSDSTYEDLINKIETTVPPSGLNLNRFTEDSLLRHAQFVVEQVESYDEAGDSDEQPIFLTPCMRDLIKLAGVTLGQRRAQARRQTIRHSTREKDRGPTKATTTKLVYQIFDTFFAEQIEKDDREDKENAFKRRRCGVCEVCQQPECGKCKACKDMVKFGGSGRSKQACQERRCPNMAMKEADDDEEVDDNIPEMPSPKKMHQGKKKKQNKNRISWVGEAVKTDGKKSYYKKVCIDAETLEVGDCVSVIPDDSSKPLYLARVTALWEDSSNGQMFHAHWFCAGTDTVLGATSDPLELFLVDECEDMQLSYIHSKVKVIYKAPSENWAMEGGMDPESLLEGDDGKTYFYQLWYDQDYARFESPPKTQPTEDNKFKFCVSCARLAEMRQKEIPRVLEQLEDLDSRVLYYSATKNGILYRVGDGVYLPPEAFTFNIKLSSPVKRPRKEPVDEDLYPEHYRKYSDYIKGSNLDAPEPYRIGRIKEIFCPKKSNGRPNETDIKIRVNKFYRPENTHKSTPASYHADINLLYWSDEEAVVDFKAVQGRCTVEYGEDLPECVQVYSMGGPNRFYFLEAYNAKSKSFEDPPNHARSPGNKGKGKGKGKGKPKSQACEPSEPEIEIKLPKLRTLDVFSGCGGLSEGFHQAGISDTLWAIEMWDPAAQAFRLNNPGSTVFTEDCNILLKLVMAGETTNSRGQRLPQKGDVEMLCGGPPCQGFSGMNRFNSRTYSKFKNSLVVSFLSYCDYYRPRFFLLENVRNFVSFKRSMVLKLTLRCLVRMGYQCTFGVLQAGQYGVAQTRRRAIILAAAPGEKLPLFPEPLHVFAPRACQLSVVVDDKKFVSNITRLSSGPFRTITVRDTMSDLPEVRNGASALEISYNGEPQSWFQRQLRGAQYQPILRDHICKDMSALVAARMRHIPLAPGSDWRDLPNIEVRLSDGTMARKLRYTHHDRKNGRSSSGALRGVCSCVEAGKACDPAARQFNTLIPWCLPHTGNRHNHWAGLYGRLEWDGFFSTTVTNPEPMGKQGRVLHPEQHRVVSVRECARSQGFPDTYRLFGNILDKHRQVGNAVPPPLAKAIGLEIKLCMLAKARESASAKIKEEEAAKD
Each line names hits and unclear results; the compound was inactive in the other large screens. Shown are actives, neighbours in structure and some others; about 1.8% of the full set was active somewhere.

COc1ccc(OCC(=O)N/N=C/c2cccn2-c2cccc(C(=O)O)c2)cc1	DNMT1 inh 52.8
CCCCC(=O)N(C)c1c(C)nc2ccc(C(=O)N(CC)CCN(C)C)cn12	none (no result: Scp-1 inhibitor)
Cc1ccc2nc(Cl)c(/C=N/NC(=O)[C@H]3C[C@@H]3c3ccccc3)cc2c1	SUMO1-SIM PPI 40.1
CCOc1ccc(CCNC(=O)CN2C(=O)NC3(CCCCCC3)C2=O)cc1OCC	SUMO1-SIM PPI 48
Cc1nn(CC(=O)Nc2ccc3c(c2)nc(CCN2CCCCC2)n3C)c(=O)c2ccccc12	none
N#Cc1cc(Cl)c(N2CCOCC2)cc1C#N	none
O=C(O)c1ccc(-c2ccc(/C=c3/sc4nc5ccccc5n4c3=O)o2)cc1Cl	SUMO1-SIM PPI 39, Scp-1 inhibitor 98, STEP block 90, DNMT1 inh 106
Cc1ccc(/C=C/c2nc3sc(C(=O)O)c(C)c3c(=O)[nH]2)cc1[N+](=O)[O-]	Scp-1 inhibitor 89, STEP block 99, LMPTP block 64
COc1ccc(/C(C)=N/Nc2ccccc2Cl)c(O)c1	SUMO1-SIM PPI 58
C[C@@H]1CN([C@H](C)CO)C(=O)CCCn2cc(nn2)CO[C@H]1CN(C)C(=O)C1CCCCC1	none (no result: Scp-1 inhibitor)
COc1ccc(CCn2c(=N)c(C(=O)NCc3ccco3)cc3c(=O)n4ccccc4nc32)cc1OC	SUMO1-SIM PPI 50.8
CC1(C)Cc2nc3sc4c(=O)n(CC(=O)NCc5ccccc5)cnc4c3cc2CO1	SUMO1-SIM PPI 43.2
O=[N+]([O-])c1ccc(NCCNCCOc2nonc2-c2ccccc2)c([N+](=O)[O-])c1	none
O=C(c1ccccc1Cc1ccccc1)N1CCN(S(=O)(=O)c2ccccc2Br)CC1	none
N#Cc1sc2nc(-c3ccccc3)cc(-c3ccco3)c2c1N	SUMO1-SIM PPI 64
COc1cccc(C2C(C(C)=O)=C(C)Nc3ncnn32)c1 (configuration not stated)	SUMO1-SIM PPI 38
CCn1ccc(C(=O)NC2C(=O)N3C(C(=O)O)=C(C)CSC23)n1 (configuration not stated)	none
O=c1cc(-c2ccc(O)cc2)oc2c1ccc1ccccc12	SUMO1-SIM PPI 90.3, LMPTP block 54.1
CN(C)/C=C1\Oc2ccc3ccccc3c2C1=O	none
CCOc1ccccc1/C=C/c1nc2ccccc2[nH]c1=O	DNMT1 inh 81
N=C1/C(=C/c2ccc(-c3cccc(C(=O)O)c3)o2)C(=O)N=C2SC=C(c3ccccc3)N12	SUMO1-SIM PPI 46, Scp-1 inhibitor 68, STEP block 64, LMPTP block 89, DNMT1 inh 100
CCS(=O)CC(=O)Nc1c(-c2ccccc2)oc2ccccc2c1=O (configuration not stated)	none
CCN(CC(O)Cn1c2ccccc2c2ccccc21)S(=O)(=O)c1ccc(C)cc1 (configuration not stated)	none
Cc1ccc(NC(=O)c2ccc(-c3nn(C)c(=O)c4ccccc34)cc2)cc1	none
O=S(=O)(c1ccc(F)cc1)N1CCN(CC(O)COCC2CCCO2)CC1 (configuration not stated)	none
OCCNc1c2ccccc2nc2ccccc12	DNMT1 inh 58.9
O=C(Nc1nc2ccc(F)cc2s1)C1CCN(S(=O)(=O)c2cc([N+](=O)[O-])ccc2Cl)CC1	Scp-1 inhibitor 55
C/C(=N\NC(=O)c1cc(-c2cccc([N+](=O)[O-])c2)n[nH]1)c1ccc(F)cc1	none
Cc1[nH]nc2c1C(c1ccc(-c3ccc(Cl)cc3)o1)C(C#N)=C(N)O2 (configuration not stated)	SUMO1-SIM PPI 63.8
O=C(COC(=O)c1cc(S(=O)(=O)N2CCOCC2)ccc1Cl)Nc1ccccc1Cl	none
O=C1NC(=O)/C(=C/c2ccc(-c3cccc([N+](=O)[O-])c3)o2)S1	SUMO1-SIM PPI 55
CN(C)CCNc1ccc2ncn3c4ccc(O)cc4c(=O)c1c23	LMPTP block 62.6, DNMT1 inh 85.9
Cc1cc(N/N=C/c2ccc(O)cc2)c2cccc(C)c2n1	LMPTP block 57.4
COc1cccc2c1[C@@H]1CN(CCCCn3c(=O)[nH]c4c(sc5ncc(-c6ccccc6)nc54)c3=O)C[C@@H]1CO2	LMPTP block 67.5
CC(=O)C1CCC2C3CC=C4CC(SC(=N)N)CCC4(C)C3CCC12C (configuration not stated)	LMPTP block 62.7
COc1ncc(-c2c(-c3ccccc3OC)sc3ccccc23)cn1	none (no result: Scp-1 inhibitor, STEP block, DNMT1 inh)
O=C(O)c1ccc2c(c1)C1C=CCC1C(c1cc3c(cc1Br)OCO3)N2 (configuration not stated)	none
CCCCOCCCNC(=O)C[C@@H]1C[C@@]2(C(=O)OC)CCCCC=C2N(CCc2ccc(OC)c(OC)c2)C1=O	none (no result: Scp-1 inhibitor, STEP block, DNMT1 inh)
COCCn1c(=N)c(C(=O)NCCc2ccccc2)cc2c(=O)n3cccc(C)c3nc21	none
N#Cc1cc2ccc(N3CCOCC3)cc2cc1C#N	SUMO1-SIM PPI 44
CC(C(=O)NCc1cccc(Cl)c1)N1C(=O)c2ccccc2C1=O (configuration not stated)	none
CNc1ncnc2c1ncn2[C@H]1CN(CCc2ccccc2)C[C@@H](CO)O1	none (no result: Scp-1 inhibitor)
CCOc1ccc(OCCC(=O)N(CC)CC(=O)Nc2ccccc2OC)cc1	none
CC(C)OC(=O)c1ccc(NC(=O)Cn2c(-c3nonc3N)nc3ccccc32)cc1	SUMO1-SIM PPI 43
Cc1ccc(-c2ccc(/C=C3\C(=O)ON=C3c3ccccc3)o2)c([N+](=O)[O-])c1	DNMT1 inh 54
O=C(NCCc1ccccc1)c1ccc2nc(-c3ccco3)c(-c3ccco3)nc2c1	Scp-1 inhibitor 77, LMPTP block 59, DNMT1 inh 105
COc1ccc(C(=O)NCC(C)(C)N2CCOCC2)cc1S(=O)(=O)N1CCCC1	none
CCc1nc(N)nc(N)c1-c1ccc(Cl)c(N=[N+]=[N-])c1	LMPTP block 58
Cc1cc(C(=O)N2CCC2(C)C(=O)Nc2cccc3c2CCCC3)nn1C (configuration not stated)	none (no result: Scp-1 inhibitor)
